The text below walks through data of ChEMBL document CHEMBL4819017 (Eur J Med Chem, 2021).

As a reminder, the AUC(0-inf) is total exposure, with the tail of the curve extrapolated. High values mean high exposure, low ones low exposure. The EC50 is the concentration giving half of the maximal effect. For orientation: IC50 means the concentration that gives 50% inhibition. By GI50 is commonly meant the concentration at which growth is held to half of that of the control. Read a low GI50 as more potent growth inhibition. One may read the half-life as the time needed for the level to fall by half in the phase considered. Low values mean rapid decline, high ones slow decline. A word on the bioavailability: it is dose-corrected exposure relative to a reference, in per cent. A high value points to good availability. For orientation: Ki means a dissociation constant, usually derived from enzyme kinetics or from competition with a known ligand. A word on the clearance: it is the volume of plasma or blood freed of the substance per unit of time. Low readings indicate a low capacity for elimination, high ones a high capacity for elimination. What is called Vd is a proportionality between amount in the body and measured concentration, not a real space.

One data set is filed under the species Homo sapiens. Briefly: Selectivity ratio of Ki for human p110delta/p85alpha to Ki for human p110alpha/p85alpha using PIP2 as substrate in presence of ATP. The procedure, abridged: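 Ki from a PI3-kinase HTRF assay run per manufacturer. Enzyme levels: p110α/p85α and p110δ/p85α 100 pM, p110β/p85α 500 pM, p110γ 4 nM. ATP at 50× KM: 200 μM (α, δ), 250 μM (β), 100 μM (γ). PIP2 10 μM. Activity normalized to no-compound control. Ratio is the isoform Ki over the α Ki.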

Data set [1] is described as follows: AUC(infinity) in BALB/c mouse at 10 mg/kg, po measured for 8 hrs. It counts as ADME, organism-based. Details: route oral, time 8 hrs, dose 10 mg/kg. To be noted: in vivo. The procedure, abridged:
(§1)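 BALB/c mice dosed I.V. or P.O. at the stated dose; plasma levels followed for 8 h. Parameters from noncompartmental analysis: AUC (h.ng/ml), T1/2 (h), Cl (L/h/Kg), Vd (L/Kg), Cmax (ng/ml), Tmax (h).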

Data set [2] in a line: Inhibition of PI3K/mTOR in human MCF7 cells assessed as reduction of AKT phosphorylation at Ser473 residue measured after 3 hrs by western blot assay. It counts as cell-based. To be noted: MCF7, 3 h. The procedure, abridged:
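MCF7 cells treated for 3 h across a dose range, washed and lysed with phosphatase and protease inhibitors. Lysates run on 10% SDS-PAGE and blotted, antibodies incubated overnight at 4 °C.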
In general terms: Immunoblotting shows a protein as a band on a membrane.

The target in data set [3] is Voltage-gated inwardly rectifying potassium channel KCNH2 (Homo sapiens, UniProt Q12809). Nature of the data set: Inhibition of human ERG by fluorescence polarization assay. The procedure, abridged:
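Predictor h-ERG membrane preparations (sonicated) incubated with test compound dilutions and fluorescent tracer (working 4X tracer at 4 nM) at room temperature for ≥1 h. Read-out by fluorescence polarization, ex 530/25, em 590/35.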
A general note: Polarisation of emitted light reports the rotation of a fluorescent probe.

The nature of data set [4]: AUC (infinity) in BALB/c mouse at 5 mg/kg, iv measured for 8 hrs. The format is ADME, organism-based. Details: route intravenous, dose 5 mg/kg, time 8 hrs. To be noted: in vivo. The procedure, abridged:
as §1

For the next data set, the system named is MCF7. Briefly: Growth inhibition of human MCF7 cells harboring mutated p110alpha measured after 72 hrs by Cell titre Glo-luminiscence cell viability assay. It counts as functional. A digest of the protocol:
(§2)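 Cells harvested just before confluency and seeded at 4,000 cells/well, then left 24 h before dosing. Serial dilutions from 10 mM DMSO stocks, final DMSO ≤0.5%, each concentration in duplicate.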

Data set [5] in a line: Half life in BALB/c mouse at 5 mg/kg, iv measured for 8 hrs. The format is ADME, organism-based. To be noted: in vivo. A digest of the protocol: as §1
Data set [6] can be described thus: Oral bioavailability in BALB/c mouse at 10 mg/kg measured for 8 hrs. To be noted: in vivo. The format is ADME, organism-based. The procedure, abridged:
as §1

The target of data set [7] is PI3-kinase p110-alpha/p85-alpha (Homo sapiens, UniProt P42336, H1047R). Briefly: Inhibition of p110alpha H1047R mutant/p85alpha (unknown origin) using PIP2:3PS lipid kinase as substrate in presence of ATP measured by ADP-Glo lipid kinase assay. The format is protein-complex assay. The procedure, abridged:
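Lipid kinase assay with PIP2:3PS substrate held at 3.25 µM. Activity normalized to no-compound control for each enzyme and fitted to a variable-slope sigmoidal dose-response curve.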
A general note: ADP-Glo first removes unused ATP, then detects ADP through luciferase.

Data set [8] in a line: Clearance in BALB/c mouse at 5 mg/kg, iv measured for 8 hrs. It counts as ADME, organism-based. Conditions: in vivo. A digest of the protocol: as §1
Data set [9] in a line: Metabolic stability in human liver microsomes assessed as parent compound remaining in presence of NADPH regenerating system at 0.5 uM measured after 15 mins by LC-MS/MS analysis. The format is ADME, Microsome. Conditions: read-out: Stabilty. A digest of the protocol:
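Human, mouse or rat liver microsomes at 0.5 mg/ml protein with compound at 0.5 µM and NADPH-regenerating system, 37 °C with shaking. Control wells contain 0.1 M potassium phosphate instead of the regenerating system. Reaction stopped with acetonitrile/0.1% formic acid, centrifuged, supernatant analyzed by LC-MS/MS. Result is percent parent compound remaining.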

Another data set addresses Cytochrome P450 2C9 (Homo sapiens, UniProt P11712). Nature of the data set: Inhibition of CYP2C9 (unknown origin) using Luciferin-H as substrate at 10 uM preincubated with enzyme and substrate for 5 mins followed by addition of NADPH regeneration system and measured after 60 mins by luminescence method. It counts as ADME. A digest of the protocol:
(§3)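 P450-Glo luminescence assays with these substrates: Luciferin-ME (CYP1A2), Luciferin-PPXE (CYP3A4), Luciferin-H (CYP2C9), LuciferinH-EG (CYP2C19), Luciferin-ME-EG (CYP2D6). Compounds run in 1/3 serial dilutions from 10 µM in 0.5% DMSO with enzyme and substrate. After 5 min preincubation, NADPH regeneration reagent added; 60 min at 37 °C, then detection reagent for 30 min. Background subtracted.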

The subject of another data set is HCT-116. Briefly: Growth inhibition of human HCT-116 cells harboring mutated p110alpha measured after 72 hrs by Cell titre Glo-luminiscence cell viability assay. The format is functional. The procedure, abridged:
as §2

Data set [10] in a line: Volume of distribution in BALB/c mouse at 5 mg/kg, iv measured for 8 hrs. Conditions: in vivo. The format is ADME, organism-based. A digest of the protocol: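 Dosing in BALB-C mice intravenously or orally, with plasma sampled over 8 h. Parameters (AUC, T1/2, Cl, Vd, Cmax, Tmax) come from a noncompartmental model. Units: AUC h.ng/ml, Vd L/Kg, Cmax ng/ml, Tmax h.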
The target in the next data set is T1, Cytochrome P450 1A2 (Homo sapiens, UniProt P05177).
T1 sequence (P05177 whole entry): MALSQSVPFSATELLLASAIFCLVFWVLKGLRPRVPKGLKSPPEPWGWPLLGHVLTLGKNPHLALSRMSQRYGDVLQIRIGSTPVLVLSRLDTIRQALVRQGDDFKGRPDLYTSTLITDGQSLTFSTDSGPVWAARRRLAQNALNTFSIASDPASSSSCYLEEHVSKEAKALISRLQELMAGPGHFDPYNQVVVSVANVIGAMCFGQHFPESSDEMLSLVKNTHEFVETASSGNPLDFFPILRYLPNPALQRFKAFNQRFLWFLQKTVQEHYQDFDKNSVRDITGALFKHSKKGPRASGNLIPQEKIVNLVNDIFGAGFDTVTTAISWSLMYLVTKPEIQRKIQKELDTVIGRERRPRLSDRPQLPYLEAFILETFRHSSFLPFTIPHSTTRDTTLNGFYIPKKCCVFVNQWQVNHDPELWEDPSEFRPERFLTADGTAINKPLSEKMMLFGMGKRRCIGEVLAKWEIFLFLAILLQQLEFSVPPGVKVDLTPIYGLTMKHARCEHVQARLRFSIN
Nature of the data set: Inhibition of CYP1A2 (unknown origin) using Luciferin-ME as substrate at 10 uM preincubated with enzyme and substrate for 5 mins followed by addition of NADPH regeneration system and measured after 60 mins by luminescence method. It counts as ADME. The procedure, abridged:
as §3

The target in data set [11] is Phosphatidylinositol 4,5-bisphosphate 3-kinase catalytic subunit alpha isoform (Homo sapiens, UniProt P42336). Briefly: Inhibition of human full length p110alpha (1 to 1068 residues) expressed in baculovirus-infected Sf21 cells by ADP-Hunter Plus assay.
Sequence of Phosphatidylinositol 4,5-bisphosphate 3-kinase catalytic subunit alpha isoform (P42336 whole entry, the tested form may be a part, canonical isoform): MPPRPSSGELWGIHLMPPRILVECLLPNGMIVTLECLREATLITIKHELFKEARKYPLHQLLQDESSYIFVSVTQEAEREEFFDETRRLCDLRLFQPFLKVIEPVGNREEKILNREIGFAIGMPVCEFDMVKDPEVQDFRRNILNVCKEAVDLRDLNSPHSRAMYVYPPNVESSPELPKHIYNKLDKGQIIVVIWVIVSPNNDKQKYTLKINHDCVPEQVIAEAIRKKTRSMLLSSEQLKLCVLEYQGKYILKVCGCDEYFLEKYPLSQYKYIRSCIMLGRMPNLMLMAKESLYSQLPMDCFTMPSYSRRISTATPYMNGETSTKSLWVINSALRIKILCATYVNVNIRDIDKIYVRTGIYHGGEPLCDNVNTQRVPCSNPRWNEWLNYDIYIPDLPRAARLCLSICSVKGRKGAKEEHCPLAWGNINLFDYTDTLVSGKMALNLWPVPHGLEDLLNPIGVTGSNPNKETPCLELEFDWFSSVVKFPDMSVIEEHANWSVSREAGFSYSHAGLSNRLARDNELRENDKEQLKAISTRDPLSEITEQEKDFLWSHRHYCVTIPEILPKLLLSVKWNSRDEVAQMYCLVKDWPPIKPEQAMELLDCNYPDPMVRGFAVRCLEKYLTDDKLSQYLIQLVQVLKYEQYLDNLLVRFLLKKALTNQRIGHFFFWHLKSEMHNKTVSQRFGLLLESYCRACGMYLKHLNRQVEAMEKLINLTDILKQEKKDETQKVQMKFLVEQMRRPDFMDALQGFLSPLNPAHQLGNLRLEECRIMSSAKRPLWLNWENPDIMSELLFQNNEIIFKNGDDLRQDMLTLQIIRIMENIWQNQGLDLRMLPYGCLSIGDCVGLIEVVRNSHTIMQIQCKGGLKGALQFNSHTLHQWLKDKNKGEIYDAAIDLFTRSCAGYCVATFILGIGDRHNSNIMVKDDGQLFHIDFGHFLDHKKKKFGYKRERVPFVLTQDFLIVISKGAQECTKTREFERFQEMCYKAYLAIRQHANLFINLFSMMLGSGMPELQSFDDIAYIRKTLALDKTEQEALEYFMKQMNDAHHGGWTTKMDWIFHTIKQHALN
The target of data set [12] is Serine/threonine-protein kinase mTOR (Homo sapiens, UniProt P42345). Briefly: Inhibition of recombinant human GST tagged mTOR (1360 to 2549 residues) expressed in baculovirus expression system measured by LanthaScreen assay. A digest of the protocol: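 mTOR inhibition measured by LanthaScreen assay; IC50 values average two independent experiments.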
Another data set concerns the target Cytochrome P450 2C19 (Homo sapiens, UniProt P33261). Nature of the data set: Inhibition of CYP2C19 (unknown origin) using LuciferinH-EG as substrate at 10 uM preincubated with enzyme and substrate for 5 mins followed by addition of NADPH regeneration system and measured after 60 mins by luminescence method. It counts as ADME. A digest of the protocol: as §3

Sequence of Voltage-gated inwardly rectifying potassium channel KCNH2 (Q12809 whole entry): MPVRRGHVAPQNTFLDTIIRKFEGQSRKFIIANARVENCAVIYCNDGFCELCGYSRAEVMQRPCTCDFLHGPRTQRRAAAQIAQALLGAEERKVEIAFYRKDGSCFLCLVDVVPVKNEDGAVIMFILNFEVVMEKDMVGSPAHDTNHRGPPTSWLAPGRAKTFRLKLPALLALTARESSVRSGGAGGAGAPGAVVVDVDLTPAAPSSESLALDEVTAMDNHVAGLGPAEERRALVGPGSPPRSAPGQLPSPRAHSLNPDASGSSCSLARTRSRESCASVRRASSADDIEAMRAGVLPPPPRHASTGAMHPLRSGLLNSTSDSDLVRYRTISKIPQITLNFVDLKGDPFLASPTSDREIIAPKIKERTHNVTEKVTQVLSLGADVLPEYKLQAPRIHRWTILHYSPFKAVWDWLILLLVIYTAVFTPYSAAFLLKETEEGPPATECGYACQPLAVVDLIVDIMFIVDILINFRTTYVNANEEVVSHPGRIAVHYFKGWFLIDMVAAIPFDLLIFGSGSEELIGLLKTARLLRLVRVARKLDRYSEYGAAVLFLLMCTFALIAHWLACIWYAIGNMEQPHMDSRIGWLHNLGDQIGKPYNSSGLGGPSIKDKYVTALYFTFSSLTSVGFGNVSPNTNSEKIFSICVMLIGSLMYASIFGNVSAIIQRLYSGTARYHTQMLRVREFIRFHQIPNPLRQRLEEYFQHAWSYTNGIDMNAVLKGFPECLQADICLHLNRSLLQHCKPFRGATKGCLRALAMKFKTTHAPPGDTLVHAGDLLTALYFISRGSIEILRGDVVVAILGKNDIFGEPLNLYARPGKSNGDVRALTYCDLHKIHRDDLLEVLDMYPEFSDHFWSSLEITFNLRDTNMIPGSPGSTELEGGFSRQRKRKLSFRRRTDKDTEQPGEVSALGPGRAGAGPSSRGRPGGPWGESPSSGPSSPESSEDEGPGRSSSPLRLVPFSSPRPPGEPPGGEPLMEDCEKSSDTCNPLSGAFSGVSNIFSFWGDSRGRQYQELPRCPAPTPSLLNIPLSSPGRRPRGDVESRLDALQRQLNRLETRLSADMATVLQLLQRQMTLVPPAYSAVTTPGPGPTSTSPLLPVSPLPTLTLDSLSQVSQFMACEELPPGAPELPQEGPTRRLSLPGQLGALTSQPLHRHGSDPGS
Sequence of Cytochrome P450 2C9 (P11712 whole entry): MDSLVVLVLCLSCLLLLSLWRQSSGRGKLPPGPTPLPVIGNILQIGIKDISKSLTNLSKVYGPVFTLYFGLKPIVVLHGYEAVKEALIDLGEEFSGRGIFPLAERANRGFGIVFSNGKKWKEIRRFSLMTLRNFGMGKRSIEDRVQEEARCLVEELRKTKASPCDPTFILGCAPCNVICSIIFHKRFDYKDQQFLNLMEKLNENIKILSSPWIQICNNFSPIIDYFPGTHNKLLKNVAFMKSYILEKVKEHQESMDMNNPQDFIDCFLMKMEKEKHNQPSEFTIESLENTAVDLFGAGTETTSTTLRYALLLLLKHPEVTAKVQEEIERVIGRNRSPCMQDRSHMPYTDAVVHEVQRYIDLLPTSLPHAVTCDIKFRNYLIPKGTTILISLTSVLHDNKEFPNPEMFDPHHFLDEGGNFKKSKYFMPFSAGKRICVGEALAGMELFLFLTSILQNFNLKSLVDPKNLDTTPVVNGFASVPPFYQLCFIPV
Sequence of PI3-kinase p110-alpha/p85-alpha (P42336 whole entry H1047R, looked up): as the sequence (P42336 whole entry, the tested form may be a part, canonical isoform) above, with H1047R counted along it
Sequence of Cytochrome P450 2C19 (P33261 whole entry): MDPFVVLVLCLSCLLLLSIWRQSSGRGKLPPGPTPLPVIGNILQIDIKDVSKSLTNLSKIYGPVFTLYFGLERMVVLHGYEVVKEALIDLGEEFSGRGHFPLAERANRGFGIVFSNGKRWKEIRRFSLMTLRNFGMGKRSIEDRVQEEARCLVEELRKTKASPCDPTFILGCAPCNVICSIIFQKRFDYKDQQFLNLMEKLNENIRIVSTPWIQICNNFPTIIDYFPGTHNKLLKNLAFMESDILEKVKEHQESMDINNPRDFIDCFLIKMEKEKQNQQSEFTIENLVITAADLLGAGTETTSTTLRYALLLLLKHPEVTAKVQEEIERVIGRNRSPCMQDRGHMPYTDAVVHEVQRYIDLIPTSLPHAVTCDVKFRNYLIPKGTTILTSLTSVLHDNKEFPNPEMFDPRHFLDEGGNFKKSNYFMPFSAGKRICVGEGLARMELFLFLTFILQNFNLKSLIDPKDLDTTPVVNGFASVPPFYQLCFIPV

In the case of `COc1ncc2cc1NS(=O)(=O)c1cccc(c1)C(=O)NCc1cncc(c1)-c1cnc3ccc-2cn13`, the Selectivity ratio in the data set listed under Homo sapiens stood at 0.4. For the same compound, the AUC(0-inf) came to 4480 ng·h/mL in [1] and 2640 ng·h/mL in data set [4]. Besides, the EC50 in [2] stood at 0.46 nM. In addition, the IC50 in data set [3] is over 30 µM; at Cytochrome P450 2C9, over 30 µM; on Cytochrome P450 1A2, over 30 µM; in data set [11], 0.8 nM; in data set [12], 3.3 nM; against Cytochrome P450 2C19, over 30 µM. The results for the GI50 with MCF7 and in the data set on HCT-116 were 7 nM and 22.8 nM, respectively. Besides, the half-life in data set [5] is 155 min. Moreover, the bioavailability in data set [6] amounted to 84.6%. Also, the Ki in data set [7] was 0.1 nM. The same compound gave a clearance in data set [8] of 31.5 mL/min/kg. Besides, in data set [9], the remaining at 0.25 h, 0.5 µM is 100%. Moreover, the Vd in data set [10] turned out to be 5.98 L/kg.
